Screening results from PubChem BioAssay.
Sampled rows, rich in hits. Any-hit rate of the full collection: about 2.5%.
MEKK2wt PB1 HTS: modulators of MEK5 binding to wildtype MEKK2, primary screen, biochemical, multiplex bead flow cytometry, Alexa488-MEK5. binding response (% of control), % at 10 µM. 1.1% of 290,000 active. Alexa488-MEK5 binding to MEKK2 WT; actives lie on both sides; in the data active means binding response below about 67% or above about 130%
Efflux pump mplx: inhibitors of Candida efflux pumps in yeast, primary screen, S. cerevisiae, Nile Red, multiplex; S. cerevisiae Candida pump triplex; inhibition, % at 10 µM; 0.44% of 330,000 active; AID 485275, 2010;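 active means plate passing quality check with inhibition over a set limit, or well fluorescence over plate mean plus 4 SD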;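 further: Nile Red retained in pooled yeast measured as flow cytometry median fluorescence; 0% = buffer negative control and 100% = Enniatin B positive control; higher means more Nile Red kept so more efflux inhibition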
ABCG2 block: ABCG2 efflux pump inhibitors, primary screen, multiplex with ABCB1, IgMXP3 cells, flow cytometry; Broad substrate specificity ATP-binding cassette transporter ABCG2 (Homo sapiens), Q9UNQ0; JC-1 efflux; inhibition, % at 6.6 µM; 0.1% of 190,000 active;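 active means inhibition above 80%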;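 further: 0% = DMSO and 100% = nicardipine control wells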
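System: two drug-resistant human cell lines, ABCG2 and ABCB1; controls: nicardipine high and DMSO low controls; times: 10 min exposure at 25 °C with rotation, no wash; detection: flow cytometry of retained JC-1 fluorescence; read-out basis: percent efflux inhibition, scaled nicardipine 100% to DMSO 0%; doses: one concentration, 6.6 µM final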
MEKK2 mut-MEK5: MEK5 binding signal on mutant MEKK2 PB1, primary screen, biochemical, multiplex bead flow cytometry, Alexa488-MEK5; Alexa488-MEK5 binding to MEKK2 mutant; percent response, % at 10 µM; 0.35% of 290,000 active; AID 1530, 2009; in the data active means percent response above about 24%, passing the limit was not always enough
MEKK3 PB1 HTS: modulators of MEKK3-MEK5 PB1 binding, primary screen, biochemical, wildtype MEKK3, multiplex bead flow cytometry, Alexa488-MEK5; Mitogen-activated protein kinase kinase kinase 3 (Homo sapiens), Q99759; bead-based flow cytometry, Alexa488-MEK5 binding to MEKK3; actives lie on both sides; 0 = blocked by unlabeled MEK5, 100 = vehicle; binding response (% of control), % at 10 µM; 1.4% of 290,000 active; AID 1529, 2009;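 active means binding response more than 3 SD above or below the average of its plate-row segment, actives on both sides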;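 further: Alexa488 bead fluorescence after subtracting the streptavidin-only scavenger bead signal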
ABCB1 block: ABCB1 efflux pump inhibitors, primary screen, cell-based, multiplex, flow cytometry, ABCG2 counter-screen; ATP-dependent translocase ABCB1 (Homo sapiens), P08183; CCRF-Adr cells, JC-1 efflux; inhibition, % at 6.6 µM; 0.067% of 190,000 active; in the data active means inhibition above about 40%;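 further: 0% = vehicle and 100% = reference inhibitor; higher value means more JC-1 retained so stronger ABCB1 efflux block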
Yeast cmpd fluor: compound fluorescence in yeast efflux pump counter-screen; shares compounds with Efflux pump mplx; fluorescence ratio to DMSO, % at 10 µM; AID 588517; 4% of 1,700 active; S. cerevisiae AD/pABC3, flow cytometry;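 active means fluorescence ratio to DMSO above its plate's cutoff, the plate mean ratio plus 5 SD, cut at about 210% in these data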;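 further: unstained yeast with no Nile Red so the signal is compound autofluorescence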
CaMdr1 efflux inh: inhibitors of Candida albicans Mdr1 efflux, confirmation, flow cytometry, singleplex, Cherry Pick1 set. AID 588518, 2011. 1% of 1,700 active. shares compounds with Efflux pump mplx. inhibition, % at 10 µM. S. cerevisiae AD/CaMDR1, Nile Red efflux; in the data active means inhibition above about 26%;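 further: 0% = DMSO vehicle and 100% = reference inhibitor; higher means more Nile Red retained so more efflux inhibition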
Cdr2 pump inh: inhibitors of Candida albicans Cdr2 efflux pump, confirmation, S. cerevisiae AD/CaCDR2, flow cytometry, cherry pick 1, singleplex | AID 588520, 2011 | 4% of 1,700 active | shares compounds with Efflux pump mplx | Nile Red retention | Nile Red retention ratio vs DMSO, % at 10 µM; in the data active means Nile Red retention ratio vs DMSO above about 190%;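 further: higher ratio means more blocking of Cdr2 efflux of the dye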
CaCdr1 efflux inh: inhibitors of Candida albicans Cdr1 efflux pump, confirmation, S. cerevisiae AD/CaCDR1, flow cytometry, cherry pick 1, singleplex | 1% of 1,700 active | inhibition, % at 10 µM | AID 588522, 2011 | Nile Red efflux | shares compounds with Efflux pump mplx;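 active means inhibition above the screen-wide mean plus twice its standard deviation, cut at about 32% in these data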
Numbers without * were called inactive; . = not tested or not shown.

SMILES	MEKK2wt PB1 HTS	Efflux pump mplx	ABCG2 block	MEKK2 mut-MEK5	MEKK3 PB1 HTS	ABCB1 block	Yeast cmpd fluor	CaMdr1 efflux inh	Cdr2 pump inh	CaCdr1 efflux inh
CS(=O)(=O)NCCSc1cc(C(F)(F)F)nc2ccccc12	97	0	.	-9	96	.	.	.	.	.
CC1=C(C)CC(C(=O)Nc2cccc([N+](=O)[O-])c2)C(C(=O)O)C1 (centres undefined)	101	35*	-9	-1	104	0	98	0	91	0
CN(C)CC/C=C1\c2ccccc2Sc2cc(F)c(Cl)cc21	.	0	.	.	.	.	.	.	.	.
COc1ccc(C(=O)NCc2ccc(Cl)c(Cl)c2)cc1OC	112	11*	4	5	109	-8	87	0	89	0
CC(=O)Oc1ccc(C(=O)[C@H]2[C@H]3C(=O)N(c4ccc(C)cc4C)C(=O)[C@H]3[C@@H]3C=CC=NN32)cc1	94	0	.	0	99	.	.	.	.	.
O=C(Cc1n[nH]c(=O)c2ccccc12)Nc1cc(Cl)ccc1-n1cncn1	.	0	.	.	.	.	.	.	.	.
CCCNC(=O)NC(=O)CSc1ccc2c(c1)OCCO2	102	0	3	6	102	3	.	.	.	.
O=C(COC(=O)c1n[nH]c(=O)c2ccccc12)c1ccccc1	99	0	4	0	97	1	.	.	.	.
COc1cc(/C=N/NC(=O)COc2ccc(C)cc2)ccc1OC(=O)c1cccs1	92	2.1*	15	8	104	1	87	0	98	0
COC(=O)C1=C(C)NC2=C(C(=O)CC(c3cccs3)C2)C1c1ccsc1 (centres undefined)	99	0	4	-2	101	1	.	.	.	.
Cc1ccc(S(=O)(=O)Nc2cc(C(C(=O)OC(C)C)C(=O)C(F)(F)F)c(O)c3ccccc23)c(C)c1 (centres undefined)	99	13*	-16	1	97	-1	88	0	96	0
Cc1cc(O)c(Sc2ncn[nH]2)cc1NS(=O)(=O)c1ccc(Cl)cc1	.	0	.	.	.	.	103	0	96	0
Cc1ccc(-c2c[n+](Cc3ccc(Cl)c(Cl)c3)c3n2CCC3)cc1	111	18*	1	13	96	1	79	0	87	0
CCCCCCCCSc1nnc2[nH]c(=O)cc(N)n12	111	0	0	0	115	0	.	.	.	.
Cc1ccc(-n2nc3c(=O)n(CC(=O)NCc4cccs4)nc(C)c3c2C)cc1	103	0	.	-1	101	.	99	0	105	0
COc1ccc(OC)c(NC(=O)CSc2nc3ccccc3c(=O)n2CCNC(C)=O)c1	98	0.6*	6	1	104	1	101	0	98	0
CC(C)COC(=O)c1ccccc1N1C(=O)C2C3CCC(C3)C2C1=O (centres undefined)	112	13*	-1	0	113	0	104	0	94	0
O=[N+]([O-])c1ccc(NCc2ccccc2)nc1	109	38*	14	4	111	1	83	0	100	0
CCCN1CCN(CCCNC(=O)CCn2nc(-c3ccccc3)ccc2=O)CC1	82	0	0	-19	79	0	.	.	.	.
COc1cc(/C=C2\SC(=Nc3ccccc3OC)NC2=O)ccc1O	100	0.6*	.	1	100	.	110	0	107	0
CCN(CC)S(=O)(=O)c1ccc(N2CCOCC2)c(NC(=O)CCC2CCCCC2)c1	98	13*	18	2	100	8	101	0	94	0
Cc1nnc(SCc2cc(=O)[nH]c(Nc3nc(C)c4cc(C)c(C)cc4n3)n2)s1	80	1.6*	3	-19	98	1	106	0	102	0
O=C(COC(=O)C1COc2ccccc2O1)Nc1cccc(F)c1 (centres undefined)	.	0	.	.	.	.	.	.	.	.
O=C(O)c1cc(NS(=O)(=O)c2ccc(N3CCCCC3)c([N+](=O)[O-])c2)cc(C(=O)O)c1	101	11*	2	0	105	1	103	0	107	0
Cc1ccc(NC(=S)NN(C)c2nc(C)cnc2C)cc1	110	9.6*	0	-1	105	0	89	0	108	0
SMILES	MEKK2wt PB1 HTS	Efflux pump mplx	ABCG2 block	MEKK2 mut-MEK5	MEKK3 PB1 HTS	ABCB1 block	Yeast cmpd fluor	CaMdr1 efflux inh	Cdr2 pump inh	CaCdr1 efflux inh
O=S(=O)(Nc1ncccn1)c1ccc(NC(=S)N2CCN(Cc3ccc(F)cc3Cl)CC2)cc1	103	0	.	4	102	.	.	.	.	.
O=C(Nc1ccc(S(=O)(=O)Nc2ncccn2)cc1)c1ccccc1NS(=O)(=O)c1ccc(Cl)cc1	101	0	.	-6	104	.	.	.	.	.
COc1cccc(C(=O)NCCCNC(=O)c2cccc(OC)c2)c1	103	0	.	3	103	.	.	.	.	.
C=CCc1ccc(OCC(O)CN2CCCCC2)c(OC)c1 (centres undefined)	115	0	0	5	105	0	.	.	.	.
CC(=O)N/C(=C\c1ccccc1)C(=O)OCc1ccccc1	106	1.5*	.	3	102	.	97	0	110	0
O=C(O)CC/C(=N\NC(=O)c1ccccc1Br)c1ccccc1	102	18*	0	3	100	0	103	0	98	0
Cn1c(=O)c2c(SCC(=O)NCC3CCCO3)nc(-c3ccccc3Cl)nc2n(C)c1=O (centres undefined)	103	0.8*	.	4	100	.	81	0	87	0
COc1ccc(C(=O)NCc2cccnc2)cc1OC	102	0	4	1	105	1	.	.	.	.
O=C(Nc1ccccc1O)c1cc2cc(Br)ccc2oc1=O	113	1.3*	.	10	107	.	113	1	117	0
CCOc1ccccc1-c1nc(C(N)=O)c2[nH]c(=O)n(-c3cccc(C)c3)c2n1	.	0.7*	7	.	.	2	94	1	114	1
